Source: ChEMBL document CHEMBL4316611, “Design, synthesis and evaluation of novel (S)-tryptamine derivatives containing an allyl group and an aryl sulfonamide unit as anticancer agents” (Bioorg Med Chem Lett, 2019)

Assays:
HepG2 [1] = test: Induction of apoptosis in human HepG2 cells assessed as early apoptotic cells level at 20 uM incubated for 48 hrs by Annexin V-FITC/propidium iodide staining based flow cytometry (reference value: 2.89%); type: functional
HepG2 [2] = test: Induction of cell cycle arrest in human HepG2 cells assessed as accumulation at G1 phase incubated for 24 hrs by propidium iodide staining based flow cytometry; type: functional
HepG2 [3] = test: Induction of apoptosis in human HepG2 cells assessed as early apoptotic cells level at 30 uM incubated for 48 hrs by Annexin V-FITC/propidium iodide staining based flow cytometry (reference value: 2.89%); type: functional
HepG2 [4] = test: Induction of apoptosis in human HepG2 cells assessed as necrotic cells level at 20 uM incubated for 48 hrs by Annexin V-FITC/propidium iodide staining based flow cytometry (reference value: 0.53%); type: functional
HepG2 [5] = test: Induction of apoptosis in human HepG2 cells assessed as necrotic cells level at 30 uM incubated for 48 hrs by Annexin V-FITC/propidium iodide staining based flow cytometry (reference value: 0.53%); type: functional
A549 = test: Cytotoxicity in human A549 cells assessed as reduction in cell viability incubated for 48 hrs by MTT assay; type: functional, cell-based; details: A549, 48 h
Summary of the method: (§1)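 MTT viability assay; cells exposed continuously to compounds for 48 h. IC50 values reported as mean ± SD. Cisplatin served as positive control.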

HepG2 [6] = test: Induction of cell cycle arrest in human HepG2 cells assessed as accumulation at G1 phase at 25 uM incubated for 24 hrs by propidium iodide staining based flow cytometry (reference value: 39.79%); type: functional
HepG2 [7] = test: Induction of apoptosis in human HepG2 cells assessed as viable cells level at 10 uM incubated for 48 hrs by Annexin V-FITC/propidium iodide staining based flow cytometry (reference value: 94.56%); type: functional
HepG2 [8] = test: Induction of apoptosis in human HepG2 cells assessed as viable cells level at 30 uM incubated for 48 hrs by Annexin V-FITC/propidium iodide staining based flow cytometry (reference value: 94.56%); type: functional
HeLa = test: Cytotoxicity in human HeLa cells assessed as reduction in cell viability incubated for 48 hrs by MTT assay; type: functional, cell-based; summary of the method: as §1
HepG2 [9] = test: Induction of apoptosis in human HepG2 cells assessed as late apoptotic cells level at 20 uM incubated for 48 hrs by Annexin V-FITC/propidium iodide staining based flow cytometry (reference value: 2.02%); type: functional
HepG2 [10] = test: Induction of cell cycle arrest in human HepG2 cells assessed as accumulation at G1 phase at 15 uM incubated for 24 hrs by propidium iodide staining based flow cytometry (reference value: 39.79%); type: functional
CNE = test: Cytotoxicity in human CNE1 cells assessed as reduction in cell viability incubated for 48 hrs by MTT assay; type: functional, cell-based; summary of the method: as §1
HepG2 [11] = test: Induction of apoptosis in human HepG2 cells assessed as early apoptotic cells level at 10 uM incubated for 48 hrs by Annexin V-FITC/propidium iodide staining based flow cytometry (reference value: 2.89%); type: functional
HepG2 [12] = test: Induction of apoptosis in human HepG2 cells assessed as viable cells level at 20 uM incubated for 48 hrs by Annexin V-FITC/propidium iodide staining based flow cytometry (reference value: 94.56%); type: functional
HepG2 [13] = test: Inhibition of colony formation in human HepG2 cells at 7.5 uM incubated for 14 days by Giemsa staining based assay; type: functional; details: HepG2, 336 h
Summary of the method: (§2)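 Colony formation assay: cells exposed at 0, 2.5, 5 and 7.5 μM for 2 weeks. Colonies imaged and quantified by image analysis. Inhibition rate expressed as mean ± SD against control.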

HepG2 [14] = test: Inhibition of colony formation in human HepG2 cells incubated for 14 days by Giemsa staining based assay; type: functional, cell-based; summary of the method: as §2
HepG2 [15] = test: Cytotoxicity in human HepG2 cells assessed as reduction in cell viability incubated for 48 hrs by MTT assay; type: functional, cell-based; details: HepG2, 48 h; summary of the method: as §1
HepG2 [16] = test: Induction of apoptosis in human HepG2 cells assessed as necrotic cells level at 10 uM incubated for 48 hrs by Annexin V-FITC/propidium iodide staining based flow cytometry (reference value: 0.53%); type: functional
HepG2 [17] = test: Induction of apoptosis in human HepG2 cells assessed as late apoptotic cells level at 30 uM incubated for 48 hrs by Annexin V-FITC/propidium iodide staining based flow cytometry (reference value: 2.02%); type: functional
HepG2 [18] = test: Induction of cell cycle arrest in human HepG2 cells assessed as accumulation at G1 phase at 35 uM incubated for 24 hrs by propidium iodide staining based flow cytometry (reference value: 39.79%); type: functional
HepG2 [19] = test: Induction of apoptosis in human HepG2 cells assessed as late apoptotic cells level at 10 uM incubated for 48 hrs by Annexin V-FITC/propidium iodide staining based flow cytometry (reference value: 2.02%); type: functional

## C=CC[C@@H](Cc1c[nH]c2ccccc12)NS(=O)(=O)c1c(C(C)C)cc(C(C)C)cc1C(C)C
HepG2 [1]
  Activity: 21.29%
HepG2 [2]
  Activity: Dose-dependent effect
HepG2 [3]
  Activity: 53.46%
HepG2 [4]
  Activity: 0.75%
HepG2 [5]
  Activity: 0.91%
A549
  IC50: 18.7 µM
HepG2 [6]
  Activity: 48.82%
HepG2 [7]
  Activity: 89.7%
HepG2 [8]
  Activity: 25.38%
HeLa
  IC50: 16.5 µM
HepG2 [9]
  Activity: 4.85%
HepG2 [10]
  Activity: 44.89%
CNE
  IC50: 18.3 µM
HepG2 [11]
  Activity: 6.63%
HepG2 [12]
  Activity: 73.08%
HepG2 [13]
  inhibition at 7.5 µM: 95%
HepG2 [14]
  inhibition: Dose-dependent effect
HepG2 [15]
  IC50: 16.5 µM
HepG2 [16]
  Activity: 0.69%
HepG2 [17]
  Activity: 20.25%
HepG2 [18]
  Activity: 53.35%
HepG2 [19]
  Activity: 2.96%
